Experimental data taken from ChEMBL document CHEMBL1121657, “Effects of 1-arylpyrroles and naphthoflavones upon cytochrome P-450 dependent monooxygenase activities” (J Med Chem, 1981).

Columns and labels:
Rattus norvegicus [1] = organism: Rattus norvegicus; experiment: Michaelis-Menten constant for 7-ethoxycoumarin deethylation in rat liver microsomes exposed to beta-naphthoflavone at 500 uM; settings: Microsome
How it was run: (§1)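 Liver microsomes from young male Sprague-Dawley rats (75-125 g) given the inducer ip in corn oil at 50 mg/kg on 3 successive days, microsomes isolated on day 4. 7-Ethoxycoumarin (2.5 to 300 μM final) in 0.1 M Tris-HCl pH 7.4 with NADPH-regenerating system. Reaction started with microsomal protein (0.375-0.56 mg), run 4 min at 37 °C, stopped with TCA. 7-Hydroxycoumarin read fluorometrically at pH 10.3. Inhibitor added from methanol stock, ≥4 assays per condition. KM/Vmax obtained by the Eisenthal–Cornish-Bowden direct linear method with 95% distribution-free confidence limits.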

Rattus norvegicus [2] = organism: Rattus norvegicus; experiment: Compound was evaluated for alpha -rate constant, in liver microsomes from 3-methylcholanthrene-exposed rats; settings: Microsome
How it was run: (§2)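 Rats (male Sprague-Dawley, 75-125 g) dosed ip with 3MC or βNF, 50 mg/kg in corn oil, on 3 successive days; liver microsomes isolated day 4. 7-Ethoxycoumarin deethylation (2.5-300 μM substrate) measured with inhibitor present; KM and Vmax by Eisenthal–Cornish-Bowden direct linear method. Ki from x-intercept of least-squares KM/Vmax vs [I]; αKi from x-intercept of 1/Vmax vs [I].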

Rattus norvegicus [3] = organism: Rattus norvegicus; experiment: Compound was evaluated for alpha -rate constant, in liver microsomes from beta-naphthoflavone-exposed rats; settings: Microsome; how it was run: as §2
Rattus norvegicus [4] = organism: Rattus norvegicus; experiment: Maximum rate constant for 7-ethoxycoumarin deethylation in rat liver microsomes 3-methylcholanthrene at concentration of 100 nM; settings: Microsome
[5] = Compound was evaluated for inhibition constant, in liver microsomes from beta-naphthoflavone-exposed rats; set-up: species or system Rattus norvegicus, Microsome
Rattus norvegicus [6] = organism: Rattus norvegicus; experiment: Michaelis-Menten constant for 7-ethoxycoumarin deethylation in rat liver microsomes exposed to 3-methylcholanthrene at concentration of 100 uM; settings: Microsome
How it was run: (§3)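 Liver microsomes from male Sprague-Dawley rats given 3MC or βNF ip (50 mg/kg/day, corn oil, 3 days), harvested day 4. NADPH-regenerating system in 0.1 M Tris-HCl pH 7.4. Substrate 2.5-300 μM final. Inhibitor added from methanol stock. Reaction started with 0.375-0.56 mg microsomal protein, run 4 min at 37 °C, stopped with TCA. 7-Hydroxycoumarin fluorescence read at pH 10.3. At least four assays per substrate concentration. KM and Vmax by direct linear method, with distribution-free 95% confidence limits.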

Rattus norvegicus [7] = organism: Rattus norvegicus; experiment: Maximum rate constant for 7-ethoxycoumarin deethylation in rat liver microsomes exposed to beta-naphthoflavone at concentration of 1500 uM; settings: Microsome; how it was run: as §3
[8] = Compound was evaluated for inhibition constant, in liver microsomes from 3-methylcholanthrene-exposed rats; set-up: species or system Rattus norvegicus, Microsome
Rattus norvegicus [9] = organism: Rattus norvegicus; experiment: Michaelis-Menten constant for 7-ethoxycoumarin deethylation in rat liver microsomes exposed to beta-naphthoflavone at 1500 nM; settings: Microsome
Rattus norvegicus [10] = organism: Rattus norvegicus; experiment: Michaelis-Menten constant for 7-ethoxycoumarin deethylation in rat liver microsomes exposed to 3-methylcholanthrene at concentration of 200 uM; settings: Microsome; how it was run: as §3
Rattus norvegicus [11] = organism: Rattus norvegicus; experiment: Michaelis-Menten constant for 7-ethoxycoumarin deethylation in rat liver microsomes exposed to 3-methylcholanthrene at concentration of 50 nM; settings: Microsome
Rattus norvegicus [12] = organism: Rattus norvegicus; experiment: Maximum rate constant for 7-ethoxycoumarin deethylation in rat liver microsomes 3-methylcholanthrene at concentration of 200 nM; settings: Microsome
Rattus norvegicus [13] = organism: Rattus norvegicus; experiment: Maximum rate constant for 7-ethoxycoumarin deethylation in rat liver microsomes exposed to beta-naphthoflavone at concentration of 1000 uM; settings: Microsome; how it was run: as §3
Rattus norvegicus [14] = organism: Rattus norvegicus; experiment: Michaelis-Menten constant for 7-ethoxycoumarin deethylation in rat liver microsomes exposed to beta-naphthoflavone at 1000 nM; settings: Microsome
Rattus norvegicus [15] = organism: Rattus norvegicus; experiment: Maximum rate constant for 7-ethoxycoumarin deethylation in rat liver microsomes exposed to beta-naphthoflavone at 500 uM; settings: Microsome; how it was run: as §3
Rattus norvegicus [16] = organism: Rattus norvegicus; experiment: Maximum rate constant for 7-ethoxycoumarin deethylation in rat liver microsomes 3-methylcholanthrene at concentration of 50 nM; settings: Microsome
Rattus norvegicus [17] = organism: Rattus norvegicus; experiment: Maximum rate constant for 7-ethoxycoumarin deethylation in rat liver microsomes exposed to beta-naphthoflavone at 100 uM; settings: Microsome; how it was run: as §3
Rattus norvegicus [18] = organism: Rattus norvegicus; experiment: Maximum rate constant for 7-ethoxycoumarin deethylation in rat liver microsomes exposed to beta-naphthoflavone at 50 uM; settings: Microsome; how it was run: as §3
Rattus norvegicus [19] = organism: Rattus norvegicus; experiment: Maximum rate constant for 7-ethoxycoumarin deethylation in rat liver microsomes exposed to beta-naphthoflavone at 150 uM; settings: Microsome; how it was run: as §3
Rattus norvegicus [20] = organism: Rattus norvegicus; experiment: Michaelis-Menten constant for 7-ethoxycoumarin deethylation in rat liver microsomes exposed to beta-naphthoflavone at 10 uM […]; settings: Microsome; how it was run: as §3
Rattus norvegicus [21] = organism: Rattus norvegicus; experiment: Michaelis-Menten constant for 7-ethoxycoumarin deethylation in rat liver microsomes exposed to beta-naphthoflavone at 150 uM; settings: Microsome; how it was run: as §3
Rattus norvegicus [22] = organism: Rattus norvegicus; experiment: Michaelis-Menten constant for 7-ethoxycoumarin deethylation in rat liver microsomes exposed to beta-naphthoflavone at 50 uM; settings: Microsome; how it was run: as §1
Rattus norvegicus [23] = organism: Rattus norvegicus; experiment: Maximum rate constant for 7-ethoxycoumarin deethylation in rat liver microsomes exposed to beta-naphthoflavone at 1 uM; settings: Microsome; how it was run: as §3
Rattus norvegicus [24] = organism: Rattus norvegicus; experiment: Michaelis-Menten constant for 7-ethoxycoumarin deethylation in rat liver microsomes exposed to beta-naphthoflavone at 2.5 uM; settings: Microsome; how it was run: as §3
Rattus norvegicus [25] = organism: Rattus norvegicus; experiment: Michaelis-Menten constant for 7-ethoxycoumarin deethylation in rat liver microsomes exposed to beta-naphthoflavone at 1 uM; settings: Microsome; how it was run: as §3
Rattus norvegicus [26] = organism: Rattus norvegicus; experiment: Maximum rate constant for 7-ethoxycoumarin deethylation in rat liver microsomes exposed to beta-naphthoflavone at 5 uM; settings: Microsome; how it was run: as §3
Rattus norvegicus [27] = organism: Rattus norvegicus; experiment: Maximum rate constant for 7-ethoxycoumarin deethylation in rat liver microsomes exposed to beta-naphthoflavone at 2.5 uM; settings: Microsome; how it was run: as §3
Rattus norvegicus [28] = organism: Rattus norvegicus; experiment: Michaelis-Menten constant for 7-ethoxycoumarin deethylation in rat liver microsomes exposed to beta-naphthoflavone at 5 uM; settings: Microsome; how it was run: as §3

Compound: O=c1cc(-c2ccccc2)oc2cc3ccccc3cc12
- Km (Rattus norvegicus [1]): 36.9 µM
- Alpha Ki (Rattus norvegicus [2]): 0.21 µM
- Alpha Ki (Rattus norvegicus [3]): 11 µM
- Vmax (pM min-1 mg-1) (Rattus norvegicus [4]): 114
- Ki [5]: 0.24 µM
- Km (Rattus norvegicus [6]): 16.7 µM
- Vmax (pM min-1 mg-1) (Rattus norvegicus [7]): 1210
- Ki [8]: 0.049 µM
- Km (Rattus norvegicus [9]): 93.1 µM
- Km (Rattus norvegicus [10]): 31.5 µM
- Km (Rattus norvegicus [11]): 19.2 µM
- Vmax (pM min-1 mg-1) (Rattus norvegicus [12]): 88
- Vmax (pM min-1 mg-1) (Rattus norvegicus [13]): 1240
- Km (Rattus norvegicus [14]): 66.3 µM
- Vmax (pM min-1 mg-1) (Rattus norvegicus [15]): 1300
- Vmax (pM min-1 mg-1) (Rattus norvegicus [16]): 150

Compound: c1ccc(-n2cccc2)cc1
- Alpha Ki (Rattus norvegicus [3]): 430 µM
- Ki [5]: 27 µM
- Vmax (pM min-1 mg-1) (Rattus norvegicus [17]): 760
- Vmax (pM min-1 mg-1) (Rattus norvegicus [18]): 819
- Vmax (pM min-1 mg-1) (Rattus norvegicus [19]): 669
- Km (Rattus norvegicus [20]): 41.2 µM
- Km (Rattus norvegicus [21]): 64.3 µM
- Km (Rattus norvegicus [22]): 28.4 µM

Compound: c1ccc(-c2c[nH]cn2)cc1
- Alpha Ki (Rattus norvegicus [2]): 64 µM
- Alpha Ki (Rattus norvegicus [3]): 75 µM

Compound: CC(C)c1ccccc1-n1ccnc1
- Vmax (pM min-1 mg-1) (Rattus norvegicus [23]): 734
- Alpha Ki (Rattus norvegicus [3]): 1.4 µM
- Ki [5]: 0.3 µM
- Km (Rattus norvegicus [24]): 35.8 µM
- Km (Rattus norvegicus [25]): 22.1 µM
- Vmax (pM min-1 mg-1) (Rattus norvegicus [26]): 227
- Vmax (pM min-1 mg-1) (Rattus norvegicus [27]): 346
- Km (Rattus norvegicus [28]): 41.7 µM
